Test [1] can be described thus: Inhibition of Trypanosoma cruzi strain CL Brener C-terminal His6-tagged OSC expressed in Pichia pastoris GS115 using 2,3-oxidosqualene as substrate after 20 mins by 1H NMR method. In a few lines: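 T. cruzi OSC was expressed in Pichia pastoris GS115, first grown in BMGY ([…]glycerol) at 30 °C for 3 days and then induced in BMMY (1% methanol) at 25 °C for 2 days. Cells were homogenized in Tris-HCl pH 7.5 with 250 mM NaCl. Purification buffers contained 0.2% Triton X-100 or 0.2–1.2% β-octylglucoside. The substrate, 2,3-oxidosqualene, was in 10 mM sodium phosphate buffer with varied inhibitor. Reactions started with 19 nM enzyme (final) and ran at 37 °C for 20 min. Lanosterol was quantified by 1H NMR with factor analysis, and IC50 was taken from a fit of the first-factor score.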

A further test has as its target T1, Lanosterol synthase (Homo sapiens, UniProt P48449).
T1 sequence (P48449 whole entry): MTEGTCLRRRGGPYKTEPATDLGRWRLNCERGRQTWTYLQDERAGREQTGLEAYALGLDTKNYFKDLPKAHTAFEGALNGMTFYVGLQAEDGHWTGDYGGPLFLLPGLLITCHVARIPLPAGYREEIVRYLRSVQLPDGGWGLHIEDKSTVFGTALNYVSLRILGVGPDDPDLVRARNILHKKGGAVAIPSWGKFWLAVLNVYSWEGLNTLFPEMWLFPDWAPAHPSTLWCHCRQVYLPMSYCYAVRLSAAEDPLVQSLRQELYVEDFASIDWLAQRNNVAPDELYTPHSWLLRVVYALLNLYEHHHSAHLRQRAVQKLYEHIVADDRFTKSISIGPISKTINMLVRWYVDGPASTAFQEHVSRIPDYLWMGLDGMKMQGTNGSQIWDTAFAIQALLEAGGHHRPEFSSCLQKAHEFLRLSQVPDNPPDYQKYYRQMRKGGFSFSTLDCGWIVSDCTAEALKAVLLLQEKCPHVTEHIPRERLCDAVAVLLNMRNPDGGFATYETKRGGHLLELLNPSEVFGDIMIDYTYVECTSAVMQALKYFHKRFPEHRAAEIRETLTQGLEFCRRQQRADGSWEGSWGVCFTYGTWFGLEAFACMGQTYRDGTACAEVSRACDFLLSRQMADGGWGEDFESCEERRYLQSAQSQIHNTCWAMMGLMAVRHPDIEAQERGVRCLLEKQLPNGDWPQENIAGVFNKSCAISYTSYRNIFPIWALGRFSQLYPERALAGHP
Briefly: Inhibition of human C-terminal His6-tagged OSC expressed in Pichia pastoris GS115 using 2,3-oxidosqualene as substrate after 90 mins by 1H NMR method. In a few lines: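 Human OSC was expressed in Pichia pastoris GS115 using BMGY at 30 °C for 3 days, then BMMY methanol induction at 25 °C for 2 days. Purification included a Superdex 200 step, with buffers containing 0.2% Triton X-100 or 0.2–0.8% β-octylglucoside. Product was measured by NMR with factor analysis, and IC50 was fitted from the first-factor score.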

A short description of test [2]: Selectivity ratio of IC50 for human C-terminal His6-tagged OSC to IC50 for Trypanosoma cruzi strain CL Brener C-terminal His6-tagged OSC.
Test [3] deals with Trypanosoma cruzi. Briefly: Antiparasitic activity against epimastigote stage of Trypanosoma cruzi Tulahuen assessed as inhibition of parasite proliferation after 48 hrs by Alamar Blue assay. In kind it is functional, organism-based. In a few lines:
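Epimastigotes (one million per assay) were cultured in LIT medium with 10% newborn calf serum and co-incubated with compound. Afterwards, alamarBlue was added and fluorescence was read as a measure of viability.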
(In general: Alamar Blue is a resazurin reagent that responds to reducing activity.)

For test [4], the system named is Trypanosoma cruzi. Kind of test: Parasiticidal activity against amastigote stage of Trypanosoma cruzi Tulahuen infected in mouse brain fibroblast assessed as time duration of effect at 9.6 microM preincubated for 5 days followed by another 10 days incubation with fresh compound. The class given is functional.
For test [5], the system named is Trypanosoma cruzi. Briefly: Parasiticidal activity against amastigote stage of Trypanosoma cruzi Tulahuen infected in mouse brain fibroblast assessed as time duration of effect at 19.2 microM preincubated for 5 days followed by another 10 days incubation with fresh compound. The class given is functional.
Test [6] deals with Trypanosoma cruzi. Briefly: Parasiticidal activity against amastigote stage of Trypanosoma cruzi Tulahuen infected in mouse brain fibroblast assessed as time duration of effect at 10.9 microM preincubated for 5 days followed by another 10 days incubation with fresh compound. The class given is functional.
The subject of test [7] is Trypanosoma cruzi. Kind of test: Parasiticidal activity against amastigote stage of Trypanosoma cruzi Tulahuen infected in mouse brain fibroblast assessed as time duration of effect at 21.8 microM preincubated for 5 days followed by another 10 days incubation with fresh compound. In kind it is functional.

Broadly, the IC50 is the concentration that gives 50% inhibition. Turning to `C=CCN(C)Cc1ccc(N2CCC(N(C)S(=O)(=O)c3ccc(Cl)cc3)CC2)cc1.Cl.Cl`, the results for the IC50 (in test [1]; on Lanosterol synthase; in the test with Trypanosoma cruzi [3]) were 42 nM, 16 nM and 110 nM, respectively. Also, the Ratio IC50 in test [2] was found to be 0.38. Besides, the results for the Time in the test on Trypanosoma cruzi [4] and with Trypanosoma cruzi [5] were 62 days and 80 days, respectively.

As to `CN(C)Cc1ccc(N2CCC(N(C)S(=O)(=O)c3ccc(Cl)cc3)CC2)cc1`, the figures for the IC50 (in test [1]; against Lanosterol synthase) were 140 nM and 230 nM, respectively. The Ratio IC50 in test [2] was found to be 1.6.

For the molecule `CN(C)CCOc1ccc(OC2CCN(S(=O)(=O)c3ccc(F)cc3)CC2)cc1.Cl`, the IC50 was found to be 44 nM in test [1], 120 nM on Lanosterol synthase and 2150 nM with Trypanosoma cruzi [3]. Further, in test [2], the Ratio IC50 stood at 2.7. Also, the results for the Time in the test on Trypanosoma cruzi [6] and in the test on Trypanosoma cruzi [7] were 21 days and 29 days, respectively.

Take `C=CCN(C)CCCCCCOc1ccc(C(=O)c2ccc(Br)cc2)c(F)c1`: it took 13 nM to reach half-maximal inhibition in test [1] (IC50).

As to `O=C(Cn1ccnc1[N+](=O)[O-])NCc1ccccc1` [BENZNIDAZOLE], the Time in the test on Trypanosoma cruzi [4] amounted to 35 days; in the test with Trypanosoma cruzi [5] it was 53 days.
